The text below walks through data of the EternaBench riboswitch data.

This series has as its system MS2 coat protein. As to the kind of experiment: apparent Kd, MS2 coat protein; higher = weaker binding; RNA-MaP array; FMN 200 µM where present. A digest of the protocol:
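Stalled E. coli RNA polymerase transcribed the designs on Illumina sequencing-chip clusters. SNAP-549-labelled MS2 coat protein was titrated from 0.7 or 1.5 nM, doubling to 3 µM, without and then with constant ligand, in 100 mM Tris-HCl pH 7.5, 80 mM KCl, 4 mM MgCl2, BSA, DTT, yeast tRNA and Tween-20. Per-cluster binding curves were fitted to green signal normalised to red-channel RNA signal and control-cluster median Fmax. The apparent Kd is the median of the filtered fits.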

The mark [1] stands for this setting: designed as: ON switch for flavin mononucleotide, no ligand.
[2] abbreviates: ligand present: flavin mononucleotide, designed as: ON switch for flavin mononucleotide.
[3] abbreviates: designed as: OFF switch for flavin mononucleotide, no ligand.
Where [4] appears, read: ligand present: flavin mononucleotide, designed as: OFF switch for flavin mononucleotide.

For orientation: apparent Kd means a dissociation constant that holds for the conditions of the assay. In the case of “GUGCUGCAACGGUGCACGAGACAUGAGGAUCACCCAUGUGACAGAAGGGACUUGUUAAAGGUAGGUCAGGAUAUGUCUUAAAAG”, the “apparent Kd” value is, setting by setting: under setting [1], 191 nM; under setting [2], 53.1 nM.
As for “CGGUGACGUGUAGGAUAUGGCGAUGGGUUUUGGCCAGAAGGACAUGAGGAUCACCCAUGUGGUAGAGGGCUGGCGGCUGCCCGU”, the “apparent Kd” value runs as follows: under setting [3], 13.6 nM; under setting [4], 57.5 nM.
As to “AUAGCUCUCUAGAAGGACCAAGCAGUAUACCAUCAGGUAUAUACGCUAGGUAGGAUAUGGGACAUGAGGAUCACCCAUGUGUAG”, the “apparent Kd” value stood at 53.9 nM under setting [1] and 33.9 nM under setting [2].
On to “UUAUGAGAGCAGGAUAUCUUAUUUUUUUUUUAUAGAGAAGGGCUCACAUGAGGAUCACCCAUGUGGUCCUAGAU”, for which the “apparent Kd” value is, setting by setting: under setting [3], 32.5 nM; under setting [4], 52.5 nM.
On to “GGAGCUCAUCAAUACAUGAGGAUCACCCAUGUCGAAUGAUAUGAGGAUAUGCAUCGGAAAACGAUGUAGAAGGCAUAGAGCUCC”, for which the “apparent Kd” value turned out to be 15.3 nM under setting [1] and 6.63 nM under setting [2].
For “GUAGCAUACUGAGGAUAUUCAUACCGGAAACGGACAUGAGGAUCACCCAUGUUAUAUAAAUAUUUGGAGAAGGCAGAAUGCUAC”, in that order: 19.4 nM and 13.2 nM.
Turning to “GGAAUACAUGAGGAUCACCCAUGUAAGGAUAUGCUGAUUAACACGGAAUAAUUAUGCAGCAGAAGGUACAAAGG”, the “apparent Kd” value came to 113 nM under setting [3] and 91.1 nM under setting [4].
For the sequence “CCAUAAAAGAUCCAAAUUUACAACAUGAGGAUCACCCAUGUGCAGGAUAUCGUGAAAGUAAAAUACGAGAAGGGCAAGAACUGC”, the “apparent Kd” value under setting [3] was determined as 300 nM and the “apparent Kd” value under setting [4] was 362 nM.
Take “AAAUUUGACGAAGGAUAUGGAUACAUGAGGAUCACCCAUGUUUAUUUUGUGAUUUUGUUUAAGUACCAGAAGGUCGAAUACAUA”: the “apparent Kd” value is, setting by setting: under setting [3], 39 nM; under setting [4], 63.9 nM.
In the same order, the values of “GCAGCGUCUGCAGGAUAUCAGCACGUGUAGUGCUGAGAAGGGCACAUGAGGAUCACCCAUGUGAUCAAUUAAUAGACAUGCUGC” are 6.98 nM and 15.5 nM.
For “GGUGCGUUUGUGAGGAUAUGCUGGUCCUUGGUUCGGCAGAAGGCACAUGAGGAUCACCCAUGUGGUGUCGCUCC”, in that order: 41.7 nM and 139 nM.
For “GCAGAAGUAGUGAGGAUAUGCUCUACCUCGGUAGAGCAGAAGGCACAUGAGGAUCACCCAUGUGAUUCUUCUGC”, in that order: 26.9 nM and 158 nM.
Consider “GCUGCAUAGGCAGGAUAUGCAAAAGCAGAUGCAAAGCAUCUGCAAUAAACAUGAGGAUCACCCAUGUAGAAGGGCCUGUGCAGU”, for which the “apparent Kd” value reads like this: under setting [3], 20.8 nM; under setting [4], 19.4 nM.
Regarding “CGCAAUAUACAGAAGGAGUUAUUUAGAGGUUUACUAGGAUAUGUUCACAUGAGGAUCACCCAUGUCAUAUGGUUUUUUAUUGCG”, the “apparent Kd” value is, setting by setting: under setting [3], 10.1 nM; under setting [4], 8.96 nM.
For “AAAGGACGAGGAUAUACAUGAGGAUCACCCAUGUAAAAAGCGUAGCAAAAGUGCUUAUGUAGAAGGCGUCCAAA”, in that order: 21.9 nM and 59.2 nM.
As to “GUCAGCUCGUGAGGAUAUACAACACUGCUUCGGCAGUGUAUUAAGAUCACAUGAGGAUCACCCAUGUAGAAGGCACGAGCUGAU”, the “apparent Kd” value is 42.1 nM under setting [3] and 832 nM under setting [4].
With “UUUUUGUGAGGAUAUACGUAGUAGAACAAUAGUACUACUACGUAGAAGGCACAUGAGGAUCACCCAUGUUCCUC”, the “apparent Kd” value is, setting by setting: under setting [3], 47.6 nM; under setting [4], 339 nM.
Regarding “GGAGCUACAACCGACGGAUAGAUGCAGGAUAUGCUCACAUGAGGAUCACCCAUGUGCUGAAACUGGCAGAAGGGUAUCACCGCC”, the “apparent Kd” value is, setting by setting: under setting [1], 7.83 nM; under setting [2], 4.59 nM.
For “UCUGGAGGAAAACAGACGAAGUGGCCAGAAGGUGAAUGCCACAUGAGGAUCACCCAUGUUUCGAUCAAGGAUAUGGUUUCUCAC”, in that order: 185 nM and 72.4 nM.
As to “CGUCUCAUAGGAUAUGCACGGAGGCAGGUCCUUGGCAACACACAUGAGGAUCACCCAUGUAGAAGGAUGCUACG”, the “apparent Kd” value runs as follows: under setting [3], 19.4 nM; under setting [4], 30.5 nM.
For the sequence “GUAGCAUACCGAGGAUAUCUCAAUAAUAAACAAACAUGAGGAUCACCCAUGUGGCGAAAGCCAAGGGAGAAGGCGGAAUGCUAC”, the “apparent Kd” value under setting [1] worked out at 43.1 nM and the “apparent Kd” value under setting [2] is 17.6 nM.
As to “AUGUUACAUGAGGAUCACCCAUGUGAGGAUAUGUGUACCGGUAAAAAAGUGUUUGGCCACAGAAGGCAUUUGGG”, the “apparent Kd” value by setting is: under setting [3], 44.5 nM; under setting [4], 84.5 nM.
In the same order, the values of “UAGUGGCAAGGAUAUACAGUGGAGAGGAUUGCAAGAGGUGGACAUGAGGAUCACCCAUGUAGAAGGUGCAGAGA” are 298 nM and 182 nM.
For “UUUUUGUCAGGAUAUACGUAGUAGAACAAUAGUACUACUACGUAGAAGGGACAUGAGGAUCACCCAUGUUCCUC”, the “apparent Kd” value under setting [3] worked out at 14.8 nM and the “apparent Kd” value under setting [4] came out at 30.9 nM.
For “GUUGUGUAAGGAUAUGCCUGGCCGUGAGGCCAGAUUGAAUGGCAGAAGGUACAUGAGGAUCACCCAUGUACGGG”, in that order: 33.2 nM and 188 nM.
For “AAUAAACAUGAGGAUCACCCAUGUGAGGAUAUGGUAUUAUUUGGACAGUUAUGAUAUACCAGAAGGCACAAAUA”, in that order: 28 nM and 46.8 nM.
In the case of “GCCAUCGCAUGAGGAUAUGCUCGGGUUUCCCGAGCAGAAGGCAUGUCGUAAGACAUGAGGAUCACCCAUGUAGUUAAGAUGGCA”, the “apparent Kd” value reads like this: under setting [1], 915 nM; under setting [2], 76.8 nM.
In the same order, the values of “CGUGACUACAUAGGAUAUUGAUACAUGAGGAUCACCCAUGUCACCCAUUUAUAUAUUAGUGUUGACAAGAAGGAUGUGGUCACG” are 16.2 nM and 7.25 nM.
On to “UAGAAGUCAGGAUAUCCAGCUCGUCACUUGCGUGAUGAGUUGGAGAAGGGACAUGAGGAUCACCCAUGUAAAGA”, for which the “apparent Kd” value under setting [3] was 61.9 nM and the “apparent Kd” value under setting [4] was 57.8 nM.
In the case of “GGAGCCGGCACCGAGGAUAUUCAUAUUAAAACAUGAGGAUCACCCAUGUAGCUCGAAAGAGCUUGGGAGAAGGCGGAUCGGCUCG”, the “apparent Kd” value under setting [1] turned out to be 840 nM and the “apparent Kd” value under setting [2] was 43.1 nM.
On to “UUUUUACGAGGAUAUCGAUUGUGGUACAUGAGGAUCACCCAUGUAUGUGAUAUUGUAUUUCGAGAAGGCGUUCAGU”, for which the “apparent Kd” value reads like this: under setting [3], 19.3 nM; under setting [4], 17.8 nM.
In the same order, the values of “GUUACACAUGAGGAUCACCCAUGUAAGGAUAUGCUGCGGUCGCGCUGACGUGACUGCAGCAGAAGGUACAAAUG” are 77.4 nM and 92.1 nM.
In the same order, the values of “GCACAUGAUACAGGAUAUGUAUUGGAAUAUAUAAUGAAUUAGAUGAAAUUGACAGAAGGGUAGACAUGAGGAUCACCCAUGUGC” are 324 nM and 186 nM.
“GUUGCUUUCCGAGGAUAUUCCGGGCGUGGCUAUACAUGAGGAUCACCCAUGUGGCGGCCGCCUAGGGAGAAGGCGGGCUGCUUC”: the “apparent Kd” value by setting is: under setting [1], 15.9 nM; under setting [2], 15.7 nM.
Regarding “AGUAAGAUGCAGAAGGUGUUAGCUAGAGCUACGACAUGAGGAUCACCCAUGUACUCAAAACCGUACAAGGAUAUGCAUCUUACA”, the “apparent Kd” value runs as follows: under setting [1], 9.55 nM; under setting [2], 6.26 nM.
As to “UGAGCCGGCACUGAGGAUAUUCAUAAUAAAACAUGAGGAUCACCCAUGUAGGCCAGAAGGCCUUGGGAGAAGGCAGGUCGGCUCA”, the “apparent Kd” value came to 257 nM under setting [1] and 23.3 nM under setting [2].
